Calls of active or inactive are those of the source. No cut-off for these calls is given here.
Key:
[1] = biological target: Metabotropic glutamate receptor 4 (Homo sapiens) (UniProt Q14833); experiment: Inhibition of mGluR4 expressed in CHO cells at 10 uM; type: cell-based
[2] = biological target: Metabotropic glutamate receptor 6 (Homo sapiens) (UniProt O15303); experiment: Inhibition of mGluR6 expressed in CHO cells at 10 uM; type: cell-based
[3] = biological target: Metabotropic glutamate receptor 1 (Homo sapiens) (UniProt Q13255); experiment: Inhibition of mGluR1 expressed in CHO cells at 10 uM; type: cell-based
[4] = biological target: T1, Metabotropic glutamate receptor 5 (Rattus norvegicus, UniProt P31424); experiment: Displacement of [3HMPEP from rat cloned mGluR5 expressed in HEK293T cells by scintillation counting; type: cell-based, HEK-293T
How it was run: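 Radioligand displacement with [3H]MPEP, run through the NIMH Psychoactive Drug Screening Program. Receptor source was rat brain membranes or HEK293-T cells transfected with cloned rat mGluR5 cDNA. Ki reported as ±SEM.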

[5] = biological target: Glutamate NMDA receptor (Rattus norvegicus) (UniProt P35439+Q00959+Q00960+Q00961+Q62645+Q8VHN2+Q9R1M7); experiment: Displacement of [3H]MK801 from NMDA receptor in rat brain homogenate at 10 uM by scintillation counting; type: tissue-based
[6] = biological target: Metabotropic glutamate receptor 8 (Homo sapiens) (UniProt O00222); experiment: Inhibition of mGluR8 expressed in CHO cells at 10 uM; type: cell-based
[7] = biological target: T1, Metabotropic glutamate receptor 5; experiment: Antagonist activity at rat mGluR5 expressed in HEK293A cells assessed as inhibition of glutamate-induced calcium flux preincubated for 140 secs before glutamate challenge by calcium fluorescence assay; type: functional, cell-based, HEK293-A
How it was run: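 Functional read-out was receptor-induced intracellular calcium release, detected by calcium fluorescence. A kinetic imaging plate reader recorded calcium levels simultaneously in every well of 384-well plates. IC50 reported as ±SEM.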

[8] = biological target: Metabotropic glutamate receptor 2 (Homo sapiens) (UniProt Q14416); experiment: Inhibition of mGluR2 expressed in CHO cells at 10 uM; type: cell-based
[9] = biological target: Metabotropic glutamate receptor 5 (Rattus norvegicus) (UniProt P31424); conditions: HEK293-A, 0.0001 to 100 uM

T1 sequence (P31424 whole entry): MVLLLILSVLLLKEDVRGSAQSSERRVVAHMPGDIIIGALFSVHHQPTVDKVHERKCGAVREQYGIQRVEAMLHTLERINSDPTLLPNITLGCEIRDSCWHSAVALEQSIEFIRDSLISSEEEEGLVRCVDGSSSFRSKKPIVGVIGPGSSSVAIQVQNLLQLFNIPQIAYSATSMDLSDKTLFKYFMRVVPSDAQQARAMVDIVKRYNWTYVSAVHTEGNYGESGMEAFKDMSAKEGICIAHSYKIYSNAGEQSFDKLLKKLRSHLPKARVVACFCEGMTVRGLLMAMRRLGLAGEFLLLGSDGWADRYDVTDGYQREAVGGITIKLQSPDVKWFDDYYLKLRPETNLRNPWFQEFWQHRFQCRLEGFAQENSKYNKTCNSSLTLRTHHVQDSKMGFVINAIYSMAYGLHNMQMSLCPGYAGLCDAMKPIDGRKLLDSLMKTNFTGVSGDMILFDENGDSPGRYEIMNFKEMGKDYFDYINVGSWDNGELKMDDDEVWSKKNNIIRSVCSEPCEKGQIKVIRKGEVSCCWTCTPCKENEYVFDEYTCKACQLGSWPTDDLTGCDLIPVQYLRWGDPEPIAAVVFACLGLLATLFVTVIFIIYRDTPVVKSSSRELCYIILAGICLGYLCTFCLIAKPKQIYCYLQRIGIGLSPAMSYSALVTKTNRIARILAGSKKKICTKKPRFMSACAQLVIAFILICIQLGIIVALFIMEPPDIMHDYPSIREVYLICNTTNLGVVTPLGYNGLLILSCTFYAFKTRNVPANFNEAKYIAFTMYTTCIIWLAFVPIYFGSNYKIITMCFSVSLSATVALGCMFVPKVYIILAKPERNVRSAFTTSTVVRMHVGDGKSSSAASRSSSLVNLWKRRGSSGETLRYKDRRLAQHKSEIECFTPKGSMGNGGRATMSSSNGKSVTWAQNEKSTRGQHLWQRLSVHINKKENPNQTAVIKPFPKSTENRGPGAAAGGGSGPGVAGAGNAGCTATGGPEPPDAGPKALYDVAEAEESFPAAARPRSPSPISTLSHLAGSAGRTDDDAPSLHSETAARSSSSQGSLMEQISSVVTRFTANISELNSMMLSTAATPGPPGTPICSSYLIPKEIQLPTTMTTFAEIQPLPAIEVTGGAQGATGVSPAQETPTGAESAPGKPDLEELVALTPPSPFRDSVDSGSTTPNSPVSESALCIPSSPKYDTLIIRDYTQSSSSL
Chain of Metabotropic glutamate receptor 4 (Homo sapiens) (Q14833 whole entry): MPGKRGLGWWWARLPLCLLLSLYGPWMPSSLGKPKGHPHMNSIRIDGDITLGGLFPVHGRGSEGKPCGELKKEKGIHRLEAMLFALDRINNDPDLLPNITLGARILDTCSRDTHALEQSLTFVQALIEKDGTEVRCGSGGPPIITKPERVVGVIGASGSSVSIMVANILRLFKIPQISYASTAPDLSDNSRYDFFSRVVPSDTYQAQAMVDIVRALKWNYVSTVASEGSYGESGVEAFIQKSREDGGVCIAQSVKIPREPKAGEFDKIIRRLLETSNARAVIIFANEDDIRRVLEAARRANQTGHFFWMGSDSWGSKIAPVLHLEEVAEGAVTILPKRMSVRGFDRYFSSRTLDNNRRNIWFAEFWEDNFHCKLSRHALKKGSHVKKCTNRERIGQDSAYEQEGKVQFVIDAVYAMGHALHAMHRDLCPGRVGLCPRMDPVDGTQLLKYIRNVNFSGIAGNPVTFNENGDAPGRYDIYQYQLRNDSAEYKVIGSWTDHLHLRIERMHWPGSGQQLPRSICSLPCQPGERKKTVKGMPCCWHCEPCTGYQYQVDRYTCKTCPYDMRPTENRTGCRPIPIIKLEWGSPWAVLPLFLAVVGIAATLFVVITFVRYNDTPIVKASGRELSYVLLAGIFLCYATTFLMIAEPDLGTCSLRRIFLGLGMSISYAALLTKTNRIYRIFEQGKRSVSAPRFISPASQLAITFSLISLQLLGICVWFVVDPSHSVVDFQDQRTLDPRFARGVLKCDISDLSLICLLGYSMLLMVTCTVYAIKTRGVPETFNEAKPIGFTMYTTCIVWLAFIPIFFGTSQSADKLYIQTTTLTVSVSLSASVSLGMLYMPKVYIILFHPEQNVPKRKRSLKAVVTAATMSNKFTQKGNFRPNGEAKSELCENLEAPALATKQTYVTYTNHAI
Chain of Metabotropic glutamate receptor 2 (Homo sapiens) (Q14416 19-872 limits assumed): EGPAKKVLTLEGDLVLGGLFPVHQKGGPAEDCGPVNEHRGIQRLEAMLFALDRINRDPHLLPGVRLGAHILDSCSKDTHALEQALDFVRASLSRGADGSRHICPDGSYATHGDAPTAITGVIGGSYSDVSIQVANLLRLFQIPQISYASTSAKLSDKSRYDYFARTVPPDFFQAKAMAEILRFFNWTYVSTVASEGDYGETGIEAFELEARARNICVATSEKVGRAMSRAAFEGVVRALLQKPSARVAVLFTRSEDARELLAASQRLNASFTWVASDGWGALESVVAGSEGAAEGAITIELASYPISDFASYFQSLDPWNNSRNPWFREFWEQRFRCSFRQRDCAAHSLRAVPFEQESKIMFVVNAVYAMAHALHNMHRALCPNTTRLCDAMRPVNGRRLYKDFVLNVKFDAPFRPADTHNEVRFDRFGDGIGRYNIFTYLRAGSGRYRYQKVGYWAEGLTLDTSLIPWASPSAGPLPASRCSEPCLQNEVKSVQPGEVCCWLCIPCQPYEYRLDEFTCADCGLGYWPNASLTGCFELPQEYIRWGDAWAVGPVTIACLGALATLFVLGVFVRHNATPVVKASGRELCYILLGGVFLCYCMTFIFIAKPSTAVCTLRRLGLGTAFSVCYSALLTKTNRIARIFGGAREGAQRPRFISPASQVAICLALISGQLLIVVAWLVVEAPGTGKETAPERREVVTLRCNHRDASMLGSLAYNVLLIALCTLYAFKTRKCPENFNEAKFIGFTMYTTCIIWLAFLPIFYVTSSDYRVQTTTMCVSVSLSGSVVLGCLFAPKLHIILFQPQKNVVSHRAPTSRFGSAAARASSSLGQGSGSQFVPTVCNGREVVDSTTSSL
Chain of Metabotropic glutamate receptor 1 (Homo sapiens) (Q13255 19-1194 limits assumed): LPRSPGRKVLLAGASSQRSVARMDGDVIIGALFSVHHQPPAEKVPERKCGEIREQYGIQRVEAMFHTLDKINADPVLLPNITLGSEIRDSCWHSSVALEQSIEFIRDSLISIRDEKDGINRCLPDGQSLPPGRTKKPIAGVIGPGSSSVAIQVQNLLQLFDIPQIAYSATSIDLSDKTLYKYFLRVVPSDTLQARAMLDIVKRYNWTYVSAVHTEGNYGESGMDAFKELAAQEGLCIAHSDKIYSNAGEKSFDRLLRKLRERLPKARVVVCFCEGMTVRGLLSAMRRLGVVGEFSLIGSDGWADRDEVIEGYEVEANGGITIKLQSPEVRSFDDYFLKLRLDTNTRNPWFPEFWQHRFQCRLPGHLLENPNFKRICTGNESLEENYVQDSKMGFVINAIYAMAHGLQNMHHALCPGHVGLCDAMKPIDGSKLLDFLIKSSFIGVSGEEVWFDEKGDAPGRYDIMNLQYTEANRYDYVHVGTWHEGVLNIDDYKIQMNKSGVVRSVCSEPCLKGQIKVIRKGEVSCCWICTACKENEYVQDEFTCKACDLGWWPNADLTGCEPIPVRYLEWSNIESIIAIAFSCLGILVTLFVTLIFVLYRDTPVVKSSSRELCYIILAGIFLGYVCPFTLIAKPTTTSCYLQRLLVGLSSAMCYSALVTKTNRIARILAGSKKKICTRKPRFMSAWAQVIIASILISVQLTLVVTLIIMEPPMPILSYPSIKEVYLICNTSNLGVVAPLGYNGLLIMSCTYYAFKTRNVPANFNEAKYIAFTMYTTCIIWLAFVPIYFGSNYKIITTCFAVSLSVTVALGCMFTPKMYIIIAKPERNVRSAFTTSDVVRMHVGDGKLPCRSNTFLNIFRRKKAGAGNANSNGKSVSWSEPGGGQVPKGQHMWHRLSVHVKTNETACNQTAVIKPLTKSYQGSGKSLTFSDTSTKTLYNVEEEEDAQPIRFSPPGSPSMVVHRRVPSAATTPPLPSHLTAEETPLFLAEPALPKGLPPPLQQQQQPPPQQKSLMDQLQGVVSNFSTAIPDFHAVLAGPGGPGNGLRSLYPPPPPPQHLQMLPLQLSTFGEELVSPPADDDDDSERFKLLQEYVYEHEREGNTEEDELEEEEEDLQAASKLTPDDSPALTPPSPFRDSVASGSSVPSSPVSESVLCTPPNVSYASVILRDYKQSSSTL
Chain of Metabotropic glutamate receptor 6 (Homo sapiens) (O15303 whole entry): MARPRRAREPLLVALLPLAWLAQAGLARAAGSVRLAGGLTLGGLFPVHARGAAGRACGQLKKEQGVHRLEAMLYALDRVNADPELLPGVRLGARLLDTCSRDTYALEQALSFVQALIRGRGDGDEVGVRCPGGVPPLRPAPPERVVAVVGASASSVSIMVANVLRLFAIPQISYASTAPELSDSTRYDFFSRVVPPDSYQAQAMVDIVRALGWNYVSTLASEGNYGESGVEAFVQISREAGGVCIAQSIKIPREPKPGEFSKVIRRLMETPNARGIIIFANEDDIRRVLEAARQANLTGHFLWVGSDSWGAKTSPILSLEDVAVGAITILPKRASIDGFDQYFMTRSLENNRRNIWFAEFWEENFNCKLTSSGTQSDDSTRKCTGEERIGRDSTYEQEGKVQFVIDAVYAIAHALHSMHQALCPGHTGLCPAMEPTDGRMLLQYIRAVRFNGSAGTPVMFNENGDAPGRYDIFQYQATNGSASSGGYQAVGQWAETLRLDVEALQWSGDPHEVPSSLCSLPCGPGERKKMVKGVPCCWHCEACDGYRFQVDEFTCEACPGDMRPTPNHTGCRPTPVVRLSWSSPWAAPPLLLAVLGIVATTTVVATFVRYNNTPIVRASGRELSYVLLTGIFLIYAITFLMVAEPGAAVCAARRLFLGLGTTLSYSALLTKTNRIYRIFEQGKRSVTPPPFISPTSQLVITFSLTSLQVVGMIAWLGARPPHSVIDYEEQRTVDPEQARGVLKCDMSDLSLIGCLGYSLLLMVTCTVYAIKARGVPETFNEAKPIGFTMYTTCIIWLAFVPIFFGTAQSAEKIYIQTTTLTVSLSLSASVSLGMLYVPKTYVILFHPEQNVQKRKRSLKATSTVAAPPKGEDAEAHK

inhibition [1] | inhibition [2] | inhibition [3] | Ki [4] | Activity [5] | inhibition [6] | IC50 [7] | inhibition [8] | inhibition [9] | Compound
< 50% | < 50% | < 50% | 0.097 µM | inactive | < 50% | 1.25 µM | < 50% |  | Cc1ccc2ccc(-c3ccc(-c4ccccc4)c(C#N)c3)cc2n1
< 50% | < 50% | < 50% | > 10 µM | inactive | < 50% | > 10 µM | < 50% |  | Cc1ccc2ccc(-c3ccc(O)c(C#N)c3)cc2n1
< 50% | < 50% | < 50% | 0.73 µM | inactive | < 50% | 1.34 µM | < 50% |  | Cc1ccc2ccc(-c3ccc(-c4cccnc4)c(C#N)c3)cc2n1
< 50% | < 50% | < 50% | 0.064 µM | inactive | < 50% | 0.692 µM | < 50% |  | Cc1ccc2ccc(-c3ccc(-c4ccc(F)cc4)c(C#N)c3)cc2n1
< 50% | < 50% | < 50% | 4.68 µM | inactive | < 50% | > 10 µM | < 50% |  | Cc1nc2cc(-c3ccc(-c4ccc(F)cc4)c(C#N)c3)ccc2s1

Further lines, the compound ahead of its results:

Compound | inhibition [1] | inhibition [2] | inhibition [3] | Ki [4] | Activity [5] | inhibition [6] | IC50 [7] | inhibition [8] | inhibition [9]
Cc1ccc2ccc(-c3cnc(-c4ccccc4)c(C#N)c3)cc2n1 | < 50% | < 50% | < 50% | 0.097 µM | inactive | < 50% | 0.081 µM | < 50% | 
Cc1ccc2ccc(-c3ccc(Cl)cc3C#N)cc2n1 | < 50% | < 50% | < 50% | 4.72 µM | inactive | < 50% | 9.15 µM | < 50% | 
Cc1nc2cc(-c3ccc(OS(=O)(=O)C(F)(F)F)c(C#N)c3)ccc2s1 | < 50% | < 50% | < 50% | 0.862 µM | inactive | < 50% | 7.84 µM | < 50% | 
Cc1cccc(C#Cc2cncc(C#N)c2)n1 | < 50% | < 50% | < 50% | 0.0015 µM | inactive | < 50% | 0.013 µM | < 50% | 
COCOc1ccc(-c2ccc3ccc(C)nc3c2)cc1C#N | < 50% | < 50% | < 50% | 0.596 µM | inactive | < 50% | 0.294 µM | < 50% | 
Cc1ccc2ccc(-c3cnc(Cl)c(C#N)c3)cc2n1 | < 50% | < 50% | < 50% | > 10 µM | inactive | < 50% | 3.31 µM | < 50% | 50%
Cc1nc(C#Cc2cccnc2)cs1 | < 50% | < 50% | < 50% |  | inactive | < 50% |  | < 50% | 
Cc1nc2cc(-c3ccc(OCc4ccccc4)c(C#N)c3)ccc2s1 | < 50% | < 50% | < 50% | 7.13 µM | inactive | < 50% | > 10 µM | < 50% | 
Cc1ccc2ccc(-c3ccc(OCc4ccccc4)c(C#N)c3)cc2n1 | < 50% | < 50% | < 50% | 1.04 µM | inactive | < 50% | > 10 µM | < 50% | 
Cc1nc2cc(-c3cccc(C#N)c3)ccc2s1 | < 50% | < 50% | < 50% |  | inactive | < 50% |  | < 50% | 

— ChEMBL document CHEMBL1158569, “Structure-activity relationships in a novel series of 7-substituted-aryl quinolines and 5-substituted-aryl benzothiazoles at the metabotropic glutamate receptor subtype 5” (Bioorg Med Chem, 2010)
